ChEMBL document CHEMBL5338825, “Structure-Based Discovery of Inhibitors of the SARS-CoV-2 Nsp14 N7-Methyltransferase” (J Med Chem, 2023)
The source made the active and inactive calls. The calls are words filed in the database; no cut-off is given here.

Columns and labels:
[1] = target: Histone-lysine N-methyltransferase NSD3 (Homo sapiens) (UniProt Q9BZ95); assay: Inhibition of human NSD3 using chicken nucleosome and 3H-SAM as substrate at 10 uM incubated for 1 hrs by TopCount scintillation proximity assay relative to control
Method in brief: (§1)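 Human methyltransferase panel, radiometric assays. Each compound tested at a single 10 μM concentration in triplicate. Enzymes inhibited by more than 50% were taken on to concentration–response.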

[2] = target: Histone-lysine N-methyltransferase EHMT1 (Homo sapiens) (UniProt Q9H9B1); assay: Inhibition of human GLP using biotin-tagged Histone H3 and 3H-SAM as substrate at 10 uM incubated for 1 hrs by TopCount scintillation proximity assay relative to control; method in brief: as §1
[3] = target: Protein arginine N-methyltransferase 1 (Homo sapiens, UniProt Q99873); assay: Inhibition of human PRMT1 using biotin-tagged Histone H4 and 3H-SAM as substrate at 10 uM incubated for 1 hrs by TopCount scintillation proximity assay relative to control; method in brief: as §1
[4] = target: Replicase polyprotein 1ab (Severe acute respiratory syndrome coronavirus 2, UniProt P0DTD1); assay: Inhibition of N-terminal 6His/SUMO-tagged SARS-CoV-2 NSP14 expressed in Escherichia coli Rosetta 2 (DE3) PlysS cells using 5'GpppACCCCCCCCC-Biotin 3' and 3H-SAM as substrates incubated for 30 mins by TopCount scintillation proximity assay
[5] = target: Protein arginine N-methyltransferase 3 (Homo sapiens, UniProt O60678); assay: Inhibition of human PRMT3 using biotin-tagged Histone H4 and 3H-SAM as substrate at 10 uM incubated for 1 hrs by TopCount scintillation proximity assay relative to control; method in brief: as §1
[6] = target: Histone-lysine N-methyltransferase SUV39H1 (Homo sapiens) (UniProt O43463); assay: Inhibition of human SUV39H1 using Biotin-tagged histone H3 and 3H-SAM as substrate at 10 uM incubated for 1 hrs by TopCount scintillation proximity assay relative to control
Method in brief: (§2)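 Selectivity panel against human SAM-dependent methyltransferases, radiometric format. Single test concentration of 10 μM, triplicate, read as percent inhibition.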

[7] = target: Replicase polyprotein 1ab (Severe acute respiratory syndrome coronavirus 2) (UniProt P0DTD1); assay: Competitive inhibition of N-terminal 6His/SUMO-tagged SARS-CoV-2 NSP14 expressed in Escherichia coli Rosetta 2 (DE3) PlysS cells using 5'GpppACCCCCCCCC-Biotin 3' and 3H-SAM as substrates at increasing concentration incubated for 30 mins by TopCount scintillation proximity assay
Method in brief: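 Competition pattern read from IC50 shifts. […] Separately, SAM fixed at 1.25 μM (5× Km) with RNA varied up to 0.5 μM (10× Km). A linear rise of IC50 with substrate concentration was taken as competitive inhibition.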

Bacteria = assay: Inhibition of beta-lactamase AmpC (unknown origin) pre-incubated with compound for 5 mins followed by substrate addition and measured after 1.5 mins by absorbance based plate reader analysis; conditions: time 6.5 min
Method in brief: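 AmpC at 2 nM preincubated 5 min with compound at room temperature in 50 mM KPi, pH 7.0, with 1% v/v DMSO. Started with 50 μM CENTA (read at 405 nm) or 50 μM nitrocefin (read at 490 nm), monitored 1 min 30 s. Initial rate taken as % of DMSO control. Top concentration in triplicate; eight-point half-log curves in triplicate where inhibition exceeded 40%.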

Homo sapiens [8] = species: Homo sapiens; assay: Inhibition of MDH (unknown origin) using oxaloacetic acid as substrate preincubated with compound for 5 mins followed by substrate addition and measured after 1.5 min in the presence of NADH by absorbance based plate reader analysis; conditions: time 6.5 min
Method in brief: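 MDH assay at room temperature in 50 mM KPi, pH 7.0, with 1% v/v DMSO final. Compound preincubated 5 min with 2 nM enzyme. Reaction started with 200 μM NADH plus 200 μM oxaloacetic acid, and absorbance followed at 340 nm for 1 min 30 s. Initial rate divided by the DMSO control rate. Single top concentration in triplicate; eight-point half-log curves in triplicate where inhibition exceeded 40%.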

[9] = target: Histone-lysine N-methyltransferase, H3 lysine-79 specific (Homo sapiens, UniProt Q8TEK3); assay: Inhibition of human DOT1L using chicken nucleosome and 3H-SAM as substrate at 10 uM incubated for 1 hrs by TopCount scintillation proximity assay relative to control; method in brief: as §1
[10] = target: Protein arginine N-methyltransferase 6 (Homo sapiens) (UniProt Q96LA8); assay: Inhibition of human PRMT6 using biotin-tagged Histone H4 and 3H-SAM as substrate at 10 uM incubated for 1 hrs by TopCount scintillation proximity assay relative to control; method in brief: as §1
[11] = target: Histone-lysine N-methyltransferase PRDM9 (Homo sapiens) (UniProt Q9NQV7); assay: Inhibition of human PRDM9 using biotin-tagged Histone H3 and 3H-SAM as substrate at 10 uM incubated for 1 hrs by TopCount scintillation proximity assay relative to control; method in brief: as §1
[12] = target: RNA 5'-monophosphate methyltransferase (Homo sapiens) (UniProt Q7Z5W3); assay: Inhibition of human BCDIN3D using biotin-tagged microRNA-145 and 3H-SAM as substrate at 10 uM incubated for 1 hrs by TopCount scintillation proximity assay relative to control; method in brief: as §1
[13] = target: Histone-lysine N-methyltransferase 2A (Homo sapiens, UniProt Q03164); assay: Inhibition of human MLL1 using biotin-tagged Histone H3 and 3H-SAM as substrate at 10 uM incubated for 1 hrs by TopCount scintillation proximity assay relative to control; method in brief: as §1
[14] = target: Histone-lysine N-methyltransferase KMT5C (Homo sapiens) (UniProt Q86Y97); assay: Inhibition of human SUV420H2 using Biotin-tagged H4K20me1 and 3H-SAM as substrate at 10 uM incubated for 1 hrs by TopCount scintillation proximity assay relative to control; method in brief: as §2
Homo sapiens [15] = species: Homo sapiens; assay: Inhibition of human EZH2 using biotin-tagged Histone H3 and 3H-SAM as substrate at 10 uM incubated for 1 hrs by TopCount scintillation proximity assay relative to control; method in brief: as §1
[16] = target: Histone-lysine N-methyltransferase SETD7 (Homo sapiens) (UniProt Q8WTS6); assay: Inhibition of human SETD7 using biotin-tagged Histone H3 and 3H-SAM as substrate at 10 uM incubated for 1 hrs by TopCount scintillation proximity assay relative to control; method in brief: as §2
[17] = Aggregation property of the compound in KPi buffer at pH 7.0 assessed as formation of colloid-like particles by dynamic light scattering analysis; assay type: physicochemical
Method in brief: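 Compounds diluted as 8-point half-log series in filtered 50 mM KPi, pH 7.0, with 1% v/v DMSO final. Particles detected by dynamic light scattering, triplicate at each concentration. CAC taken as the intersection of separate nonlinear fits to aggregating (>10^6 scattering intensity) and non-aggregating data.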

[18] = target: Protein arginine N-methyltransferase 5 (Homo sapiens) (UniProt O14744); assay: Inhibition of human PRMT5 using biotin-tagged Histone H4 and 3H-SAM as substrate at 10 uM incubated for 1 hrs by TopCount scintillation proximity assay relative to control; method in brief: as §1
[19] = target: N-lysine methyltransferase SMYD2 (Homo sapiens) (UniProt Q9NRG4); assay: Inhibition of human SMYD2 using biotin-tagged p53 and 3H-SAM as substrate at 10 uM incubated for 1 hrs by TopCount scintillation proximity assay relative to control; method in brief: as §2

Histone-lysine N-methyltransferase 2A, sequence (Q03164 1-2718 limits assumed): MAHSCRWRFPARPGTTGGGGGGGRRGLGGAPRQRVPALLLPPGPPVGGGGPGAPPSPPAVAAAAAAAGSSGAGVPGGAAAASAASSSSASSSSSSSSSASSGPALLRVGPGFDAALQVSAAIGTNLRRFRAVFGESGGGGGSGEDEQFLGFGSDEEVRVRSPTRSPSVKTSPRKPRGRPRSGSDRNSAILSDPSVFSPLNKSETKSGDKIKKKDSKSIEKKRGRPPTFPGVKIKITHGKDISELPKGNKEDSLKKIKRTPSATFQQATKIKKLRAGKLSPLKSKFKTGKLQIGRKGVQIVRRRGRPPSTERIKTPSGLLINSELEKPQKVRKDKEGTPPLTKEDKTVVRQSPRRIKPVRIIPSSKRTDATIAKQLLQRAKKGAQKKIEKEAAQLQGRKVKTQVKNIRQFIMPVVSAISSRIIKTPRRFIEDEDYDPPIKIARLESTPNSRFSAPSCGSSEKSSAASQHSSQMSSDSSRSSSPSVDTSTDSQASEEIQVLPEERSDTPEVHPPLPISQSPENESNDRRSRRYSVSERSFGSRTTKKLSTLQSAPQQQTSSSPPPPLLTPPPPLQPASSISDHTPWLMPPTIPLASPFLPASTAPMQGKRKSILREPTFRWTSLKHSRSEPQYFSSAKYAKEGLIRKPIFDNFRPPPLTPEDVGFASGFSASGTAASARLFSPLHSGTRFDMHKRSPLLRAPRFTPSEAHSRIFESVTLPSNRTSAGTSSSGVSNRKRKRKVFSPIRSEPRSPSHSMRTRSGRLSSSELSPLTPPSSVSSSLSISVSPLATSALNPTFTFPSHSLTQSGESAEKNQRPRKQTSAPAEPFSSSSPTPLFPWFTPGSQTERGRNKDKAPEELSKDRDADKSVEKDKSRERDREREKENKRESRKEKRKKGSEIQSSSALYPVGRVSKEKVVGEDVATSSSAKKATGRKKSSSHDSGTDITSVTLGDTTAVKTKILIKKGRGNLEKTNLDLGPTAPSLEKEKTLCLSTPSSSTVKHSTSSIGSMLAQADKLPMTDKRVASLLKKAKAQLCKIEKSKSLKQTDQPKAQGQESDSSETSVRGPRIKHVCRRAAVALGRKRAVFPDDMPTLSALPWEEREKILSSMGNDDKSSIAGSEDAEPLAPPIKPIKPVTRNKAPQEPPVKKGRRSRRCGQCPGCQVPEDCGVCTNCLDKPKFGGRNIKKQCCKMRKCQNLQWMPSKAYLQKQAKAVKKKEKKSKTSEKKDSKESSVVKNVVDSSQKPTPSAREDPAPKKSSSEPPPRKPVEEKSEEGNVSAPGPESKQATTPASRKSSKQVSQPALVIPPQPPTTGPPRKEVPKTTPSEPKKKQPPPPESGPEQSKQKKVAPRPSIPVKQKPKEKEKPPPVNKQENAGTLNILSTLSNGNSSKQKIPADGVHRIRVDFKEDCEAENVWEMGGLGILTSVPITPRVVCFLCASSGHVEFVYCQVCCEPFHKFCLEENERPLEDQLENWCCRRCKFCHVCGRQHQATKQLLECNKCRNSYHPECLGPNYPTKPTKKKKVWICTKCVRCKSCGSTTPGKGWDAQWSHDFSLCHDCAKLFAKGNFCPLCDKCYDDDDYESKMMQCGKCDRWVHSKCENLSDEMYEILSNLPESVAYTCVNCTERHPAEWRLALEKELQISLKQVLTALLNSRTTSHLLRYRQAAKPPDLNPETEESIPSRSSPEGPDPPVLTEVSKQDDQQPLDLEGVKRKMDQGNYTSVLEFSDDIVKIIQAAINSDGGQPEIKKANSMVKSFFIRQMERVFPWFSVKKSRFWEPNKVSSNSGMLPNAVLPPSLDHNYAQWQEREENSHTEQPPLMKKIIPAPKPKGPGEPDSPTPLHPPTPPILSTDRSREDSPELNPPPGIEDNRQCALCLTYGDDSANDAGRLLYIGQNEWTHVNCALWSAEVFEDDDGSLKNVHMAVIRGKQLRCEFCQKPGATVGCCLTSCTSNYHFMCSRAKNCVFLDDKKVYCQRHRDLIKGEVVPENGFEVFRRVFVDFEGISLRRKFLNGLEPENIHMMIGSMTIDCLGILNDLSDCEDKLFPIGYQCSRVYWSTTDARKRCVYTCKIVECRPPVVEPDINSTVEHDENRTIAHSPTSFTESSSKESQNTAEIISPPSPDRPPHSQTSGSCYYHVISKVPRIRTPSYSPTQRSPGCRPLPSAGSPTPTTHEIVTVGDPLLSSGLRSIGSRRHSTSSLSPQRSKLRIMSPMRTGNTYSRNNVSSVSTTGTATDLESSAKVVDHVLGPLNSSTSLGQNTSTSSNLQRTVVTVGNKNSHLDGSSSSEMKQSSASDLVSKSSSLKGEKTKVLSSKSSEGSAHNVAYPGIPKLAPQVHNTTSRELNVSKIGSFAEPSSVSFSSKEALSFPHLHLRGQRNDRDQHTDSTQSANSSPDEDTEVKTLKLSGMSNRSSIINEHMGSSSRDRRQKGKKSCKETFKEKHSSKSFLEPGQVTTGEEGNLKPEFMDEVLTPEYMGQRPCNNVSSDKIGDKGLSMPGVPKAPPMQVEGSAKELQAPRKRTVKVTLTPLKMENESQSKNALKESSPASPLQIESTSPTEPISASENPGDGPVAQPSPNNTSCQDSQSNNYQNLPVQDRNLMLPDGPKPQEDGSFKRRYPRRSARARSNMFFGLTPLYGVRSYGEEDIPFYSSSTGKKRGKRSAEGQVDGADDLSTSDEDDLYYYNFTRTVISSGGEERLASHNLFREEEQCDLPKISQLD
Histone-lysine N-methyltransferase 2A, sequence (Q03164 2719-3969 limits assumed): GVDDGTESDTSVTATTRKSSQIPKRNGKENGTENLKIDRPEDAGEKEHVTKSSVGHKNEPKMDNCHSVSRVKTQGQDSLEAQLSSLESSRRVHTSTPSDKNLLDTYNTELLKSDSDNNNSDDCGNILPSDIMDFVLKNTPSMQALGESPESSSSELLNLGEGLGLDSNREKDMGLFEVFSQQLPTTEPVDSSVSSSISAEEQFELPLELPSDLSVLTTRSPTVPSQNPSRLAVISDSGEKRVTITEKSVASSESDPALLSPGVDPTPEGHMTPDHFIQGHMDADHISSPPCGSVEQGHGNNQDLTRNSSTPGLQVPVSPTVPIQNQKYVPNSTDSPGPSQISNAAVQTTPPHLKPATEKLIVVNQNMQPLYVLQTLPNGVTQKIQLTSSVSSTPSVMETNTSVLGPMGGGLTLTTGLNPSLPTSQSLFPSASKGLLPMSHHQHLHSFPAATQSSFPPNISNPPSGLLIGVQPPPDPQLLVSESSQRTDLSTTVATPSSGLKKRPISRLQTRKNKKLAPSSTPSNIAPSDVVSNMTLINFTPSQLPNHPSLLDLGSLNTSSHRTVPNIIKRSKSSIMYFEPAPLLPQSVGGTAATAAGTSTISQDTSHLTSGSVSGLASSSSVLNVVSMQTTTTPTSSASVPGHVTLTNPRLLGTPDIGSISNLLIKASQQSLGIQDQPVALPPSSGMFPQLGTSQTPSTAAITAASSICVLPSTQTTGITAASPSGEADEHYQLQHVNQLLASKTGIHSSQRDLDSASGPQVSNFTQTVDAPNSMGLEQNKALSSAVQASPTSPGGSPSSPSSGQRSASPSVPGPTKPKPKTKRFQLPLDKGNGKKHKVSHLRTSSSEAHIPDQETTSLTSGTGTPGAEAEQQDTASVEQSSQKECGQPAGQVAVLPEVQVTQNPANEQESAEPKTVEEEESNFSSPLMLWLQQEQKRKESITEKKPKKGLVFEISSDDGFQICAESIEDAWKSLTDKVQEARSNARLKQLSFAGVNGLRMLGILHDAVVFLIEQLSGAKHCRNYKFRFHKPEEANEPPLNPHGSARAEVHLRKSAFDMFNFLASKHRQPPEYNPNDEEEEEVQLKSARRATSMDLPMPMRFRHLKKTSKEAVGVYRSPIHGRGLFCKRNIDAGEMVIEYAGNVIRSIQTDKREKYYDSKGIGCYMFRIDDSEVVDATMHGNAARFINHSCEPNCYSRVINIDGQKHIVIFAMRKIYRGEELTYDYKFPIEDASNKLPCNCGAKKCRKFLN
Protein arginine N-methyltransferase 3, sequence (O60678 2-531 limits assumed): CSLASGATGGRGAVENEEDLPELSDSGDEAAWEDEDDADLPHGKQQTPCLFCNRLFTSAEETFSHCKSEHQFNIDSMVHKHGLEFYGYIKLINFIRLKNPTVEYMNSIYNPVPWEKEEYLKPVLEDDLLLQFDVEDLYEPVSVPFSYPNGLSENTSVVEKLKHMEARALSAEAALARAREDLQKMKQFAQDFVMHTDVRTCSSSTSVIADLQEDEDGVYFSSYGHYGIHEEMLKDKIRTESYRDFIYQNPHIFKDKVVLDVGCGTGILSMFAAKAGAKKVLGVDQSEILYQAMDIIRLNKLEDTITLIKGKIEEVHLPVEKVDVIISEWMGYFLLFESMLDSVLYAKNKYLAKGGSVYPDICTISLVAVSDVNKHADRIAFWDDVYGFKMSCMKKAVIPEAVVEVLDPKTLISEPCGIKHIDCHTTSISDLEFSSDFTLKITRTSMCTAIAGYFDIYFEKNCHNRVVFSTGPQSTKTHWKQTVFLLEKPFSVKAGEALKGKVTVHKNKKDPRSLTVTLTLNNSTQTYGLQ
Histone-lysine N-methyltransferase SUV39H1 (Homo sapiens), sequence (O43463 whole entry): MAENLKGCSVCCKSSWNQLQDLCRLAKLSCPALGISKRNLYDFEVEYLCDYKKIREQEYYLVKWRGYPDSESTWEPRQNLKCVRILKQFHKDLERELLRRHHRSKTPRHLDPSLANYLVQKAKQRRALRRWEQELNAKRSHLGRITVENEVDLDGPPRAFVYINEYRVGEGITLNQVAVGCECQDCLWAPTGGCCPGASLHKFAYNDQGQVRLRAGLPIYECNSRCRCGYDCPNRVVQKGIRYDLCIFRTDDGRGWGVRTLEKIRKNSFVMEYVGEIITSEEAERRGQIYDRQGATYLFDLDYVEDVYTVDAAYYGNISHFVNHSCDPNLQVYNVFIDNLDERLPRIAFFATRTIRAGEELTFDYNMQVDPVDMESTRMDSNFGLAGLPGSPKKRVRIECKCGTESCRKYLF

Cc1c(C(=O)/C=C/c2ccc(O)c([N+](=O)[O-])c2)c(C#N)c2n1CCC2
inhibition [1]: < 50% | inhibition [2]: < 50% | inhibition [3]: < 50% | IC50 [4]: 50 µM | inhibition [5]: < 50% | inhibition [6]: < 50% | inhibition [7]: Active | inhibition (Bacteria): Active | inhibition (Homo sapiens [8]): Active | inhibition [9]: < 50% | inhibition [10]: < 50% | inhibition [11]: < 50% | inhibition [12]: < 50% | inhibition [13]: < 50% | inhibition [14]: < 50% | inhibition (Homo sapiens [15]): < 50% | inhibition [16]: < 50% | Activity [17]: Not Active | inhibition [18]: < 50% | inhibition [19]: < 50%
